Measurements from ChEMBL document CHEMBL5338743, “Identification of a Selective SCoR2 Inhibitor That Protects Against Acute Kidney Injury” (J Med Chem, 2023).
One block for each molecule: values may come before it. Active and inactive are the calls of the source. The rule behind the calls is not given here.

Legend:
Homo sapiens = species on record: Homo sapiens; assay: Selectivity index, ratio of IC50 for inhibition of human recombinant AKR1B1 expressed in Escherichia coli BL21-CodonPlus competent cells to IC50 for inhibition of human recombinant SCoR2 expressed in Escherichia coli BL21-CodonPlus competent cells
Summary of the method: (§1)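 Purified enzyme at 200 nM (SCoR2 with 100 μM SNO-CoA; AKR1B1 with 100 μM methylglyoxylate) in 50 mM phosphate pH 7.0 with serial inhibitor dilutions; started with 100 μM NADPH, 2 min. Rate from 340 nm decrease, normalized to 20 nM protein activity; IC50 fitted, n=3. Selectivity taken as AKR1B1/SCoR2 IC50 ratio.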

[1] = molecular target: T1, Aldo-keto reductase family 1 member B1 (Homo sapiens, UniProt P15121); assay: Inhibition of C-terminal 6His-tagged human recombinant AKR1B1 expressed in Escherichia coli BL21-CodonPlus competent cells using methyl glyoxylate as substrate incubated for 2 mins in presence of NADPH; summary of the method: as §1
[2] = molecular target: T2, Aldo-keto reductase family 1 member A1 (Homo sapiens, UniProt P14550); assay: Inhibition of C-terminal 6His-tagged human recombinant SCoR2 AKR1A1 expressed in Escherichia coli BL21-CodonPlus competent cells using SNO-CoA as substrate incubated for 2 mins in presence of NADPH; summary of the method: as §1
T2 sequence (P14550 whole entry): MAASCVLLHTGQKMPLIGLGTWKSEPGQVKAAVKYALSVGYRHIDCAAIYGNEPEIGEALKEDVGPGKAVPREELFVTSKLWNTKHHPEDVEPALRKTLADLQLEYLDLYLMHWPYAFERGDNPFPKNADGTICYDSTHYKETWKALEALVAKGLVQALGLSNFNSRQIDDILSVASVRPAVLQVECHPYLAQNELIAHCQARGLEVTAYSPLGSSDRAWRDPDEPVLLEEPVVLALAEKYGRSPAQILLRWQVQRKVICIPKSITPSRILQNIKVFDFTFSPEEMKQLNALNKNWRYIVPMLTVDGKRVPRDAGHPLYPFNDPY

[3] = molecular target: T1, Aldo-keto reductase family 1 member B1; assay: Inhibition of C-terminal 6His-tagged human recombinant AKR1B1 expressed in Escherichia coli BL21-CodonPlus competent cells using DL-glyceraldehyde as substrate
Summary of the method: (§2)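 Recombinant human His-tagged enzyme (20 nM) with 3 mM DL-glyceraldehyde in 50 mM phosphate pH 7.0, varying inhibitor from DMSO stocks; started with 100 μM NADPH, 2 min. NADPH consumption followed spectrophotometrically, slope used to fit IC50.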

[4] = molecular target: T2, Aldo-keto reductase family 1 member A1; assay: Inhibition of C-terminal 6His-tagged human recombinant SCoR2 AKR1A1 expressed in Escherichia coli BL21-CodonPlus competent cells using DL-glyceraldehyde as substrate; summary of the method: as §2
[5] = In vivo inhibition of SCoR2 in mouse assessed as reduction in SNO-CoA metabolic activity in kidneys at 20 mg/kg body weight, ip administered as single dose into lower right quadrant of abdomen measured after 18 hrs relative to control; type: functional
Summary of the method: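 Single i.p. injection into the mouse abdomen, DMSO vehicle; organs collected 18 h later. Tissues homogenized in 50 mM phosphate pH 7.0, 150 mM NaCl, EDTA/DTPA, then clarified; lysate started reactions with 200 μM SNO-CoA and 100 μM NADPH, 2 min, NADPH loss monitored, in triplicate. Compared with vehicle and SCoR2−/− kidneys.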

Mus musculus [6] = assay: In vivo inhibition of SCoR2 in ischemia/reperfusion induced acute kidney injury mouse model assessed as reduction in SNO-CoA metabolic activity in kidneys at 20 mg/kg, ip pretreated for 18 hrs followed by kidney injury surgery and measured after 24 hrs; type: functional, organism-based; conditions: time 42.0 hrs
Summary of the method: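 Male mice (9–11 weeks, 25–28 g) dosed i.p. 18 h before renal ischemia–reperfusion surgery under isoflurane; kidneys taken 24 h after reperfusion. Kidney lysate SNO-CoA reductase activity measured with 200 μM SNO-CoA, 100 μM NADPH, 2 min, triplicate assays; DMSO-treated controls.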

Mus musculus [7] = assay: Protection against ischemia/reperfusion induced acute kidney injury in mouse assessed as reduction in serum creatinine level at 20 mg/kg, ip pretreated for 18 hrs followed by kidney injury surgery and measured after 24 hrs; type: functional, organism-based; conditions: time 42.0 hrs
Summary of the method: (§3)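 Male mice (9–11 weeks, 25–28 g) given i.p. dose 18 h before ischemia–reperfusion AKI surgery under isoflurane; serum taken 24 h after reperfusion. Creatinine and BUN measured by a clinical laboratory; DMSO-treated controls.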

Mus musculus [8] = assay: Protection against ischemia/reperfusion induced acute kidney injury in mouse assessed as reduction in blood urea nitrogen level at 20 mg/kg, ip pretreated for 18 hrs followed by kidney injury surgery and measured after 24 hrs; type: functional, organism-based; conditions: time 42.0 hrs; summary of the method: as §3
Mus musculus [9] = assay: In vivo inhibition of SCoR2 in ischemia/reperfusion induced acute kidney injury mouse model assessed as reduction in SNO-CoA metabolic activity in kidneys at 125 mg/kg, ip administered for 3 to 12 weeks; type: functional, organism-based; conditions: time 3-12 weeks
Mus musculus [10] = assay: Protection against ischemia/reperfusion induced acute kidney injury in mouse assessed as reduction in serum creatinine level at 125 mg/kg, ip administered for 3 to 12 weeks; type: functional, organism-based; conditions: time 3-12 weeks
Mus musculus [11] = assay: Protection against ischemia/reperfusion induced acute kidney injury in mouse assessed as reduction in blood urea nitrogen level at 125 mg/kg, ip administered for 3 to 12 weeks; type: functional, organism-based; conditions: time 3-12 weeks
[12] = compound: O=C1NC(=O)C2(N1)c1ccccc1-c1ccc(C3CC3)cc12; assay: Uncompetitive inhibition of C-terminal 6His-tagged human recombinant SCoR2 AKR1A1 expressed in Escherichia coli BL21-CodonPlus competent cells using varying concentrations of SNO-CoA as substrate assessed as Vmax at 400 nM by Michaelis-Menten analysis (reference value: 23 umol.min)
[13] = compound: O=C1NC(=O)C2(N1)c1ccccc1-c1ccc(C3CC3)cc12; assay: Uncompetitive inhibition of C-terminal 6His-tagged human recombinant SCoR2 AKR1A1 expressed in Escherichia coli BL21-CodonPlus competent cells using varying concentrations of SNO-CoA as substrate assessed as Vmax at 100 nM by Michaelis-Menten analysis (reference value: 23 umol.min)
[14] = compound: O=C1NC(=O)C2(N1)c1ccccc1-c1ccc(C3CC3)cc12; assay: Uncompetitive inhibition of C-terminal 6His-tagged human recombinant SCoR2 AKR1A1 expressed in Escherichia coli BL21-CodonPlus competent cells using varying concentrations of SNO-CoA as substrate assessed as Km at 400 nM by Michaelis-Menten analysis (reference value: 254 uM)
[15] = compound: O=C1NC(=O)C2(N1)c1ccccc1-c1ccc(C3CC3)cc12; assay: Uncompetitive inhibition of C-terminal 6His-tagged human recombinant SCoR2 AKR1A1 expressed in Escherichia coli BL21-CodonPlus competent cells using varying concentrations of SNO-CoA as substrate assessed as Km at 100 nM by Michaelis-Menten analysis (reference value: 254 uM)

Molecule: O=C1NC(=O)C2(N1)c1cc(F)ccc1-c1ccc(C3CCC3)cc12 (stereo in doubt; 17-1)
- Ratio IC50 (Homo sapiens): 1.7

Molecule: O=C(O)Cc1cc(F)cc2c1-c1ccc(F)cc1C21NC(=O)NC1=O (stereo in doubt; 49-1)
- Ratio IC50 (Homo sapiens): 0.53

Molecule: O=C1NC(=O)C2(N1)c1cc(F)ccc1-c1c(-c3cn(C4CCCC4)nn3)cc(F)cc12 (stereo not given)
- Ratio IC50 (Homo sapiens): 0.17
- IC50 [1]: 11 nM
- IC50 [2]: 66 nM

Molecule: O=C(O)COc1cc2c(cc1F)C1(NC(=O)NC1=O)c1cc(F)ccc1-2 (stereo in doubt; 48-1) [listing 1 of 2 here]
- Ratio IC50 (Homo sapiens): 0.43

Molecule: O=C(O)Cc1c(O)c(F)cc2c1-c1ccc(F)cc1C21NC(=O)NC1=O (stereo in doubt; 47-1) [listing 1 of 2 here]
- Ratio IC50 (Homo sapiens): 1.7

Molecule: O=C1NC(=O)C2(N1)c1cc(F)ccc1-c1ccc(C3CCC3)cc12 (stereo in doubt; 17-2)
- Ratio IC50 (Homo sapiens): 0.66

Molecule: O=C(O)COc1cc2c(cc1F)C1(NC(=O)NC1=O)c1cc(F)ccc1-2 (stereo in doubt; 48-1) [listing 2 of 2 here]
- IC50 [1]: 27 nM
- IC50 [2]: 63 nM

Molecule: O=C(O)Cc1c(O)c(F)cc2c1-c1ccc(F)cc1C21NC(=O)NC1=O (stereo in doubt; 47-2) [listing 1 of 2 here]
- Ratio IC50 (Homo sapiens): 0.67

Molecule: O=C1NC(=O)C2(N1)c1ccccc1-c1c(F)cccc12 (stereo not given)
- Ratio IC50 (Homo sapiens): 0.63
- IC50 [1]: 52 nM
- IC50 [2]: 82 nM

Molecule: O=C(O)Cc1cc(F)cc2c1-c1ccc(F)cc1C21NC(=O)NC1=O (stereo in doubt; 49-2)
- Ratio IC50 (Homo sapiens): 0.26

Molecule: O=C1NC(=O)C2(N1)c1cc(F)ccc1-c1c(OCC(=O)N3CCC3)cc(F)cc12 (stereo not given)
- Ratio IC50 (Homo sapiens): 0.31
- IC50 [1]: 18 nM
- IC50 [2]: 59 nM

Molecule: O=C1NC(=O)C2(N1)c1cc(F)ccc1-c1ccc(Br)cc12 (stereo not given)
- Ratio IC50 (Homo sapiens): 0.43
- IC50 [1]: 22 nM
- IC50 [2]: 51 nM

Molecule: O=C1NC(=O)C2(N1)c1cc(Cl)ccc1-c1ccc(Cl)cc12
- Ratio IC50 (Homo sapiens): 0.44
- IC50 [1]: 56 nM
- IC50 [2]: 127 nM

Molecule: O=C(O)COc1cc2c(cc1F)C1(NC(=O)NC1=O)c1cc(F)ccc1-2 (stereo in doubt; 48-2) [listing 2 of 2 here]
- Ratio IC50 (Homo sapiens): 0.27

Molecule: O=C1NC(=O)C2(N1)c1cc(F)ccc1-c1cc(OC3COC3)c(F)cc12 (stereo not given)
- Ratio IC50 (Homo sapiens): 0.48
- IC50 [1]: 14 nM
- IC50 [2]: 29 nM

Molecule: O=C1NC(=O)C2(N1)c1ccc(OCC(=O)N3CCC3)cc1-c1ccc(F)cc12 (stereo not given)
- Ratio IC50 (Homo sapiens): 0.24
- IC50 [1]: 19 nM
- IC50 [2]: 80 nM

Molecule: O=C(O)Cc1c(O)c(F)cc2c1-c1ccc(F)cc1C21NC(=O)NC1=O (stereo in doubt; 47-1) [listing 2 of 2 here]
- IC50 [1]: 42 nM
- IC50 [2]: 25 nM

B1: Aldo-keto reductase family 1 member A1 (Homo sapiens), P14550 (protein)
chain: MAASCVLLHTGQKMPLIGLGTWKSEPGQVKAAVKYALSVGYRHIDCAAIYGNEPEIGEALKEDVGPGKAVPREELFVTSKLWNTKHHPEDVEPALRKTLADLQLEYLDLYLMHWPYAFERGDNPFPKNADGTICYDSTHYKETWKALEALVAKGLVQALGLSNFNSRQIDDILSVASVRPAVLQVECHPYLAQNELIAHCQARGLEVTAYSPLGSSDRAWRDPDEPVLLEEPVVLALAEKYGRSPAQILLRWQVQRKVICIPKSITPSRILQNIKVFDFTFSPEEMKQLNALNKNWRYIVPMLTVDGKRVPRDAGHPLYPFNDPY
- Vmax [12]: 4.5 µmol·min
- Vmax [13]: 13 µmol·min
- Km [14]: 98 µM
- Km [15]: 199 µM

More lines, main results first:

- IC50 [3]: 27 nM
- IC50 [1]: 46 nM
- IC50 [4]: 45 nM
- IC50 [2]: 57 nM
Molecule: O=C1NC(=O)C2(N1)c1cc(F)ccc1-c1ccc(F)cc12
- Ratio IC50 (Homo sapiens): 0.81
- inhibition in vivo at 20 mg/kg [5]: 80%
- inhibition (Mus musculus [6]): Active
- Activity (Mus musculus [7]): inactive
- Activity (Mus musculus [8]): inactive
- inhibition (Mus musculus [9]): Active
- Activity (Mus musculus [10]): inactive
- Activity (Mus musculus [11]): inactive

- IC50 [1]: 13 nM
- IC50 [2]: 74 nM
Molecule: O=C1NC(=O)C2(N1)c1ccc(OCCO)cc1-c1ccc(F)cc12 (stereo not given)
- Ratio IC50 (Homo sapiens): 0.18

- IC50 [1]: 22 nM
- IC50 [2]: 82 nM
Molecule: O=C(O)COc1cc2c(cc1F)C1(NC(=O)NC1=O)c1cc(F)ccc1-2 (stereo in doubt; 48-2) [listing 1 of 2 here]

- IC50 [4]: 325 nM
Molecule: CC(/C=C1\SC(=S)N(CC(=O)O)C1=O)=C\c1ccccc1

- IC50 [1]: 212 nM
- IC50 [2]: 122 nM
Molecule: O=C1NC(=O)C2(N1)c1cc(F)ccc1-c1ccc(C3CC3)cc12 (stereo not given)
- Ratio IC50 (Homo sapiens): 1.7

- IC50 [1]: 16 nM
- IC50 [2]: 67 nM
Molecule: O=C1NC(=O)C2(N1)c1cc(F)ccc1-c1c(F)cccc12 (stereo not given)
- Ratio IC50 (Homo sapiens): 0.24

- IC50 [1]: 16 nM
- IC50 [2]: 53 nM
Molecule: O=C1NC(=O)C2(N1)c1ccccc1-c1ccc(Cl)cc12 (stereo not given)
- Ratio IC50 (Homo sapiens): 0.3

- IC50 [1]: 32 nM
- IC50 [2]: 48 nM
Molecule: O=C(O)Cc1c(O)c(F)cc2c1-c1ccc(F)cc1C21NC(=O)NC1=O (stereo in doubt; 47-2) [listing 2 of 2 here]

- IC50 [1]: 15 nM
- IC50 [2]: 72 nM
Molecule: O=C1NC(=O)C2(N1)c1cc(F)ccc1-c1cc(C3CC3)c(F)cc12 (stereo not given)
- Ratio IC50 (Homo sapiens): 0.21

- IC50 [1]: 53 nM
- IC50 [2]: 42 nM
Molecule: O=C(O)COc1ccc2c(c1)-c1ccc(F)cc1C21NC(=O)NC1=O (stereo not given)
- Ratio IC50 (Homo sapiens): 1.3

- IC50 [1]: 16 nM
- IC50 [2]: 68 nM
Molecule: COc1ccc2c(c1)-c1ccc(F)cc1C21NC(=O)NC1=O (stereo not given)
- Ratio IC50 (Homo sapiens): 0.24
